Assay results: PMC12034913 (Journal of Clinical Pharmacology, 2024)

Columns and labels:
[1] = proposed threshold; cited from earlier work
[2] = cited from earlier work
[3] = Open-label drug–drug interaction study: dasatinib plasma pharmacokinetics; assay type: in vivo, human
Procedure, shortened: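 Healthy fasted volunteers (N = 18). Test compound given as a 100 mg IR tablet orally with ~240 mL water on day 1 alone and on day 6 after 40 mg delayed-release PPI QD on evenings of days 2–5. Fasted ≥10 h before and 4 h after dose. K2EDTA plasma was analysed by LC-MS/MS (LLOQ 0.75 ng/mL). PK was non-compartmental, with day 6/day 1 geometric mean ratios and 90% CI from ANOVA on ln-values.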

[4] = omeprazole 40 mg at steady state, 10 h before crystalline dasatinib 100 mg

Cc1nc(Nc2ncc(C(=O)Nc3c(C)cccc3Cl)s2)cc(N2CCN(CCO)CC2)n1 [Crystalline Dasatinib, dasatinib]
Cmax threshold for achieving MMR [1]: 69.2 ng/mL
effect on dasatinib plasma exposure ([2]; antacid administered 2 h prior to crystalline dasatinib): unaffected
reduction in absorption and bioavailability of dasatinib with PPIs ([2]; experimental setting controlled for gastric pH above 4): ≤ 80%
extrapolated area in the plasma concentration–time profile (mean ± SD) ([3]; crystalline dasatinib formulation administered alone): 2.7%
reduction in dasatinib plasma exposure ([3]; dosing interval of 10 h between PPI and crystalline dasatinib): ~90%
AUC(0-t) ([3]; human, plasma, oral, 100 mg): 735 ng·h/mL
Cmax ([3]; human, plasma, oral, 100 mg): 195 ng/mL
AUC(0-t) ([3]; human, plasma, po, 100 mg): 798 ± 274 ng·h/mL
Cmax ([3]; human, plasma, po, 100 mg): 225 ± 105 ng/mL
half-life ([3]; human, plasma, po, 100 mg): 5.7 ± 1.5 h
mean reduction of Cmax by omeprazole comedication [3, 4]: 96%
reduction of AUC0-24 by omeprazole comedication [3, 4]: 89%
reduction of GI absorption and bioavailability ([3]; omeprazole at steady state dosed in the evening 10 h prior to crystalline dasatinib): about 90%
Cmax ratio Test/Control (geometric means) ([3]; test = with omeprazole, control = crystalline dasatinib alone, 90% CI 2.73-4.96): 3.7%
AUC0-24 ratio Test/Control (geometric means) ([3]; test = with omeprazole, control = crystalline dasatinib alone, 90% CI 9.13-14.59): 11.5%
